Most compounds without a hit are left out; they make up all but 2.4% or so of the library.
NR2E3 ag-1 – human photoreceptor-specific nuclear receptor agonism; Q9Y5X4; CHO-S Gal4-NCOR/VP16-NR2E3 two-hybrid, luciferase; inhibition of corepressor binding, % at 3.98 µM; hit rate 0.35% among 360,000; AID 602229;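 active = inhibition above the mean of all tested compounds plus 3 SD, cut at about 70% in these data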;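 also: higher means lower luciferase signal from less NR2E3 corepressor binding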
Target sequence (Q9Y5X4 whole entry, looked up, the tested form may be a part): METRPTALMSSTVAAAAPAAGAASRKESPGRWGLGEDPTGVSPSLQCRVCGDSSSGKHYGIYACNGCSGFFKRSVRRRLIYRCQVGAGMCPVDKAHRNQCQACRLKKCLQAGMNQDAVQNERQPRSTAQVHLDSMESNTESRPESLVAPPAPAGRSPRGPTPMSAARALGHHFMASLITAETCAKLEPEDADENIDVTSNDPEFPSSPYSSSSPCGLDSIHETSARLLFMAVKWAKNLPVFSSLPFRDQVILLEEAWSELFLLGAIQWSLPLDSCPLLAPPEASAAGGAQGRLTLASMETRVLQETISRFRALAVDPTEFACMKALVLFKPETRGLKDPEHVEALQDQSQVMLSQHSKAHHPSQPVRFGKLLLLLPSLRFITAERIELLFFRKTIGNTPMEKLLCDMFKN
NR2E3 ag-2 – activates human photoreceptor nuclear receptor NR2E3; Q9Y5X4; GST-NR2E3/biotin-RetCOR TR-FRET, 1536-well; inhibition of corepressor binding, % at 4.78 µM; hit rate 0.12% among 320,000; AID 2300;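 active = percent inhibition above the cutoff of mean plus 3 SD of all tested compounds, set per screening campaign, cut at about 20% in these data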
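Material – GST-tagged NR2E3 plus biotinylated RetCOR corepressor · Quantity – NR2E3 fusion 1.35 nM · Times – 5 h incubation at 4 °C · Medium – pH 7.5 Tris-based buffer · Technique – TR-FRET, Eu(K)-anti-GST donor, streptavidin-D2 acceptor, ex 340, em 617/671 nm · Benchmarks – high control biotin, low control 0.6% DMSO · Format – 1536-well plates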
Jurkat NFkB inh – inhibitors of the PMA/ionomycin-induced NF-kB reporter in Jurkat cells. PMA/ionomycin-induced NF-kB luciferase reporter, luminescence. inhibition, % at 4 µM. hit rate 0.53% among 330,000. AID 435003; in the data active = inhibition above about 50%
aDG glyco up – alpha-DG glycosylation activation. Pro5-aDG cells, alpha-DG glycosylation AlphaScreen (IIH6); 0% Pro5, 100% B10-LARGE cell signal. hit rate 0.22% among 360,000. activation, % at 10 µM;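 active = activation of at least 8% versus controls, or a plate z-score of at least 8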;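 also: Pro5 are CHO cells carrying HIG-tagged alpha-DG that lacks glycosylation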
MPTP block – inhibitors of mitochondrial permeability transition pore; AID 602449; isolated mouse mitochondria, Ca2+ swelling absorbance, 30 min; inhibition, % at 10 µM; hit rate 1.4% among 360,000;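 active = inhibition of 50% or more, scaled per plate between neutral and stimulator controls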
697 NFkB inh – inhibitors of the PMA/ionomycin-induced NF-kB reporter in 697 B cells; 697 B-cell NF-kB luciferase reporter, 16 h; inhibition, % at 4 µM; hit rate 0.33% among 330,000; AID 435022; in the data active = inhibition above about 35%
NR2E3 agonist cf – confirmation of human NR2E3 nuclear receptor agonists. shares compounds with NR2E3 ag-2. AID 2379. activation (reported as inhibition), % at 3.98 µM. hit rate 39% among 360. cell-free NR2E3 corepressor release, TR-FRET, 5 h; in the data active = activation above about 20%
PPARg-NCOR2 ag – releases PPARgamma from NCOR2 in NR2E3 counter-screen | shares compounds with NR2E3 ag-2 | inhibition, % at 3.98 µM | TR-FRET PPARg-NCOR2 coregulator interaction, biochemical | hit rate 45% among 360 | AID 504787; in the data active = inhibition above about 20%
Jurkat NFkB conf – inhibitors of the PMA/ionomycin-induced NF-kB reporter in Jurkat cells, retest; shares compounds with Jurkat NFkB inh; Jurkat NF-kB luciferase, 16 h; inhibition, % at 4 µM; hit rate 27% among 2,700; AID 435020;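 active = inhibition reaching about 45% at 4 µM in either replicate, limit read from the data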
697 NFkB conf – lowers PMA/ionomycin-induced NF-kB signal in 697 B cells; shares compounds with 697 NFkB inh; AID 449746; hit rate 35% among 2,000; inhibition, % at 4 µM; 697 B-cell NF-kB luciferase, 16 h; in the data active = inhibition mostly above about 28%, no sharp cut-off; inactive = mostly below about 22%
Of the large screens only hits and unclear results are named; the others gave an inactive call (follow-up assays come after a bar, where shown).

C[C@@H]1O[C@@H](O[C@@H]2C=C3CCC4C(CC[C@]5(C)[C@@H](c6ccc(=O)oc6)CC[C@]45O)[C@@]3(C)CC2)[C@H](O)[C@H](O)[C@H]1O (stereo partly drawn)	Jurkat NFkB inh 100, 697 NFkB inh 102 | Jurkat NFkB conf 97 | 697 NFkB conf 99
COc1cc2c(cc1OC)-c1c3c(cc4c1[C@@H](C2)N(C)CC4)OCO3	Jurkat NFkB inh 60 | Jurkat NFkB conf inactive
NC(Cc1cc(O)c(O)cc1O)C(=O)O (stereo not drawn)	NR2E3 ag-2 25 (no result: NR2E3 ag-1, aDG glyco up, MPTP block) | NR2E3 agonist cf 38 | PPARg-NCOR2 ag inactive
C[C@@H]1O[C@@H](O[C@@H]2C=C3CC[C@@H]4C(CC[C@]5(C)[C@@H](c6ccc(=O)oc6)CC[C@]45O)[C@@]3(C)CC2)[C@H](O)[C@H](O)[C@H]1O (stereo partly drawn)	Jurkat NFkB inh 100, 697 NFkB inh 90 | Jurkat NFkB conf 94 | 697 NFkB conf 99
CC(=O)O[C@@]12CO[C@@H]1C[C@H](O)[C@@]1(C)C(=O)[C@H](O)C3=C(C)[C@@H](O)C[C@@](O)([C@@H](OC(=O)c4ccccc4)C12)C3(C)C (stereo partly drawn)	none
C[CH2][Hg][S]c1ccccc1C(=O)O	NR2E3 ag-1 93
CC1CN=C(NCCc2ccccc2)S1 (stereo not drawn)	none
C/C=C(\C)C(=O)N[C@@H](c1ccccc1)[C@@H](O)C(=O)O[C@H]1C[C@@]2(O)[C@@H](OC(=O)c3ccccc3)C3[C@](C)(C(=O)[C@H](O)C(=C1C)C2(C)C)[C@@H](O)C[C@H]1OC[C@@]31OC(C)=O (stereo partly drawn)	Jurkat NFkB inh 70 | Jurkat NFkB conf 64
O=C(Cc1ccc([N+](=O)[O-])cc1)N1CCN(Cc2ccc3c(c2)OCO3)CC1	none
CCN1C(=O)C(=C/C=C/c2ccco2)C(=O)N(CC)C1=S	none
CCN1C(=O)C(=C2C=C(C)N(Cc3ccco3)C(C)=C2)C(=O)N(CC)C1=S	NR2E3 ag-2 25 | NR2E3 agonist cf inactive | PPARg-NCOR2 ag inactive
CC(C)Oc1ccc(CC2(CCc3ccncc3)C(=O)NC(=O)NC2=O)cc1	none
COc1cc2c(cc1C=O)OCO2	none
COc1ccc(-n2cnc3cc(C(=O)N4CCC5(CC4)OCCO5)ccc32)cc1	Jurkat NFkB inh 50 | Jurkat NFkB conf inactive
CC(=O)C1CCC2(O)C3CCC4=CC(=O)CCC4(C)C3CCC12C (stereo not drawn)	none (no result: NR2E3 ag-2, Jurkat NFkB inh, 697 NFkB inh)
CCCc1cc(=O)oc2cc(OCC(=O)N3CCC(C(=O)O)(c4ccccc4)CC3)ccc12	none
CC(=O)OC(C)(C)/C=C/C(=O)C(C)(O)C1[C@H](O)C[C@@]2(C)C3CC=C4C(CC[C@@H](O)C4(C)C)[C@]3(CO)C(=O)C[C@]12C (stereo partly drawn)	Jurkat NFkB inh 81 | Jurkat NFkB conf inactive
O=P1(Oc2ccccc2)CC=C[C@H](COCc2ccccc2)O1 (stereo partly drawn)	none
CCCCC(CC)COC(=O)c1ccccc1C(=O)OCC(CC)CCCC (stereo not drawn)	none
CCn1nc(-c2cccs2)nc2c(=O)n(C)c(=O)nc1-2	NR2E3 ag-1 106 (no result: NR2E3 ag-2, Jurkat NFkB inh, 697 NFkB inh)
C/C=C(\C)C(=O)N[C@@H](c1ccccc1)[C@@H](O)C(=O)O[C@H]1C[C@@]2(O)[C@@H](OC(=O)c3ccccc3)C3[C@](C)(C(=O)[C@H](OC(C)=O)C(=C1C)C2(C)C)[C@@H](O)C[C@H]1OC[C@@]31OC(C)=O (stereo partly drawn)	Jurkat NFkB inh 66 | Jurkat NFkB conf 71
CC1=CC2/C=C(\C)CCC(O)C(O)/C=C/C(=O)C23C(=O)NC(CC(C)C)C3C1C (stereo not drawn)	Jurkat NFkB inh 79, 697 NFkB inh 38 | Jurkat NFkB conf inactive | 697 NFkB conf inactive
CCOP(=S)(OCC)Oc1cc(C)oc(=O)c1Cl	none
CN(C)CCN(C(=O)COc1ccc(Cl)cc1)c1nc2cc3c(cc2s1)OCO3	none
Cc1cccn2c(=O)c3cc(C(=O)N4CCC5(CC4)OCCO5)n(C)c3nc12	Jurkat NFkB inh 53 | Jurkat NFkB conf inactive
COc1cccc(OC)c1C1=NCC(=O)Nc2c1oc1ccc(Br)cc21	Jurkat NFkB inh 56 | Jurkat NFkB conf 61
COC(=O)C1=C(c2cccc(Cl)c2)C[C@@H]2CC[C@H]1N2C(=O)N1CCCC1	none
C[C@]12CCC3C(CC[C@H]4C[C@H](O)CC[C@]34C)C1[C@@H](O)[C@@H](O)[C@@H]2O (stereo partly drawn)	none (no result: NR2E3 ag-2)
O=C1CN=C(c2ccccc2)c2oc3ccc(Br)cc3c2N1	none
COc1ccc(-c2nn(CCC#N)cc2C(=O)Nc2ccccc2Br)cc1	none
Cc1cc(C)c2c(ccc3cccc[n+]32)c1	Jurkat NFkB inh 57 | Jurkat NFkB conf inactive
O=C(CCNC(=O)N1C[C@H]2C[C@@H](C1)c1cccc(=O)n1C2)Nc1cccc(Cl)c1	none
CC(C)(C)NC(=O)C1CC2CCCCC2CN1 (stereo not drawn)	none
COc1ccc(-c2cc(=Nc3ccccc3)c3cc(C)ccc3o2)cc1	none | Jurkat NFkB conf inactive
COC(=O)C(Cc1ccc(N(CCCl)CCCl)cc1)N=Cc1ccccc1O (stereo not drawn)	Jurkat NFkB inh 51 | Jurkat NFkB conf inactive
O=C(c1cccn2c(=O)c3cc(Br)ccc3nc12)N1CCC2(CC1)OCCO2	none
C[C@@H]1O[C@@H](O[C@H]2C[C@@H](O)[C@]3(CO)[C@H]4[C@H](O)C[C@]5(C)[C@@H](C6COC(=O)C6)CC[C@]5(O)[C@@H]4CC[C@]3(O)C2)[C@H](O)[C@H](O)[C@H]1O (stereo partly drawn)	Jurkat NFkB inh 96 | Jurkat NFkB conf 72 | 697 NFkB conf inactive
COc1cc([C@@H]2c3cc4c(cc3[C@@H](OC)[C@H]3COC(=O)[C@H]23)OCO4)cc(OC)c1O	Jurkat NFkB inh 57 | Jurkat NFkB conf 47
